High-throughput results from PubChem.
CD11b adhes inh = inhibitors of human CD11b/CD18 binding to fibrinogen; 93,000 compounds, 0.54% hits; inhibition, % at 10 µM; P05107+P11215; AID 1497; K562 CD11b/CD18 adhesion to fibrinogen, ATPlite luminescence; Mn2+ added to activate the integrin;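 active = primary inhibition of 50% or more at 10 µM, then 40% or more on retest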
Target sequence (P05107 whole entry, looked up, other chains not shown): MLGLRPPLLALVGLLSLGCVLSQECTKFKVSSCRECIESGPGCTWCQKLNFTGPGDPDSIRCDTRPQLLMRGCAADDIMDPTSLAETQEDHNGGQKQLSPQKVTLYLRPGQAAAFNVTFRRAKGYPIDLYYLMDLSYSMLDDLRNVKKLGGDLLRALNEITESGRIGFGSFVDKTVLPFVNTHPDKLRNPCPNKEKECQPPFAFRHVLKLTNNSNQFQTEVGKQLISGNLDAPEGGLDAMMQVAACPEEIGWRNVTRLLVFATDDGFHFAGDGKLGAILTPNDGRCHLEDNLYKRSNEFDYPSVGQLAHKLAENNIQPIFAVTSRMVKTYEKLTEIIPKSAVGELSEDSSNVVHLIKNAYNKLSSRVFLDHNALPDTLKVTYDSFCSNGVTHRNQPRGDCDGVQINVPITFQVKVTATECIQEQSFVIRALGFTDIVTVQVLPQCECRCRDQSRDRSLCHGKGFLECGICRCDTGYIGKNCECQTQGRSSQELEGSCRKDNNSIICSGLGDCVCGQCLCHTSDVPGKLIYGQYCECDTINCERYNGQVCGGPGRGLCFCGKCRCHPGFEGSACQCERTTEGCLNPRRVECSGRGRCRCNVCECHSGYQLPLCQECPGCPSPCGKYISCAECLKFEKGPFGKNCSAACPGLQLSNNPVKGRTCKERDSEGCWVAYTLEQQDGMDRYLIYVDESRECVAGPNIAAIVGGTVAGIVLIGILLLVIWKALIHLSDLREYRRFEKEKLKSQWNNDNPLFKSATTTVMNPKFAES
tolC growth inh = growth inhibitors of E. coli BW25113 tolC mutant; 65,000 compounds, 2.2% hits; AID 573; growth inhibition, % at 10 µM (by protocol); OD615;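 active = growth inhibition at or above a cutoff equal to the mean over every tested compound plus 3 SD, cut at about 60% in these data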;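 note: growth measured after 20 h incubation at 37 °C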
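Test system: E. coli BW25113 ΔtolC::kan bacteria; incubation: 37 °C, 20 h exposure; medium: LB broth supplemented with 50 µg/mL kanamycin; read-out basis: percent growth inhibition; signal: A615 absorbance measurement; compound: 10 µM final, single dose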
Ecoli WT expand = blocks growth of wild type E. coli BW25113; OD600 absorbance; growth inhibition, % at 100 µM; 98,000 compounds, 0.15% hits; AID 710;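 active = growth inhibition above about 50% at one test dose, limit read from the data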;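 note: growth measured after 20 h incubation at 37 °C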
CD11b adhes enh = increases human CD11b/CD18 adhesion to fibrinogen | 93,000 compounds, 0.07% hits | AID 1499 | P05107+P11215 | K562 CD11b/CD18 adhesion to fibrinogen, ATPlite luminescence | activation, % at 10 µM;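 active = 10 µM primary screen giving 50% or more activity, confirmed by 40% or more on retest at that dose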
The depositor's hits bear a star; · = not tested or not shown. The full list was thinned out, with hits kept by preference.

SMILES	CD11b adhes inh	tolC growth inh	Ecoli WT expand	CD11b adhes enh
CN(C)c1ccc(C2C=C(c3ccc(Cl)cc3OC(F)F)Nc3ncnn32)cc1 (stereo unspecified)	3.2	96.4*	-10.0	2.7
O=C(NN=C1CCCC1)C(=O)Nc1cccc(C(F)(F)F)c1	-2.0	·	-7.0	-3.1
CS(=O)(=O)NCC(c1ccco1)N1CCN(c2ccc(F)cc2)CC1 (stereo unspecified)	-9.0	·	·	0.7
O=C(c1cccc(COc2ccc(Cl)cc2Cl)c1)N1CCN(c2ccccn2)CC1	82.3	86.5*	-37.0	-8.2
COc1cc(NC(=O)Cn2c(=O)n(-c3cccc(C)c3)c(=O)c3c(C)c(C)sc32)cc(OC)c1	-6.6	·	·	51.1
COC(=O)C1=NN(c2ccc(C)cc2)C2(S1)SC(C(C)=O)=C(C)N2c1ccccc1 (stereo unspecified)	0.0	·	-16.0	-1.6
CCOC(=O)c1cccc(NC(=O)CSc2nnc(COc3ccccc3C)o2)c1	-0.8	7.2	-19.0	0.3
CCOC(=O)c1c(C2CC2)csc1NC(=O)COC(=O)CCS(=O)(=O)c1ccc(C)cc1	1.4	·	·	14.5
CCOC(=O)CSc1nc(C)cc(C)c1C#N	3.3	·	7.0	1.3
CC(C)n1c2ccccc2c2nc3ccccc3nc21	-8.1	100.0*	-2.0	9.6
O=C(c1ccc(COc2ccccc2Br)o1)N1CCN(c2ccccn2)CC1	·	·	-14.0	·
CCOC(=O)c1ccccc1NC(=O)c1ccc(F)cc1	-12.2	·	2.0	0.2
Cc1oc2cc(O)ccc2c(=O)c1Oc1ccc2ccccc2c1	·	·	2.0	·
COc1ccc(/C=c2/sc3n(c2=O)C(c2ccccc2OC)C2=C(N=3)c3ccccc3CC2)cc1O (stereo unspecified)	-13.7	·	-19.0	169.1*
Cc1nn(-c2ccccc2)c(Cl)c1C(=O)Nc1nnc(C2CCCC2)s1	15.7	100.0*	-22.0	6.5
C=C(C)COc1ccc(-c2ncncc2Oc2ccc(OC)cc2)c(O)c1	4.6	65.8*	0.0	4.0
O=c1c2c(nc3c(-c4cccc5ccccc45)c[nH]n13)CCC2	47.1	65.4*	-2.0	-0.3
CC(=O)Nc1ccc(S(=O)(=O)NC2(C(F)(F)F)NC(=O)N(C3CCCCC3)C2=O)cc1 (stereo unspecified)	-6.8	·	3.0	-1.9
CCCn1c(SCC(=O)Nc2ccccc2C(=O)OC)nc2c1c(=O)n(C)c(=O)n2C	3.4	12.8	-11.0	0.3
O=C(/C=C/c1c[nH]c2ccccc12)c1cccc2ccccc12	33.5	·	·	-1.0
C=CCN1C(=O)CSC1=Nc1ccc(O)cc1	-6.7	·	12.0	-3.5
COc1ccc(-c2cnc(N)n2CC2CCCO2)cc1 (stereo unspecified)	30.5	63.6*	14.0	1.0
O=C(Nc1ccc(Cl)cc1)NC1CCCC1Cc1ccco1 (stereo unspecified)	12.2	100.0*	23.0	-2.6
CCOC(=O)CSc1nnc(CSc2nc3sc4c(c3c(=O)[nH]2)CCCC4)n1-c1ccccc1	·	·	-12.0	·
COC(=O)c1[nH]c2ccc(C)cc2c1NS(=O)(=O)c1ccc(F)c(C)c1	-2.9	96.5*	3.0	8.4
SMILES	CD11b adhes inh	tolC growth inh	Ecoli WT expand	CD11b adhes enh
CC1CCCC(C)N1C(=O)CN1C(=O)C(C)(C)Oc2ccc(C(=O)NC3CCCCC3)cc21 (stereo unspecified)	-9.7	84.3*	0.0	5.6
CCn1cc(C(=O)O)c(=O)c2cc(OC)ccc21	-3.8	96.5*	32.0	-3.8
CCCC(C)C1C(C#N)=C(N)Oc2cc(C)oc(=O)c21 (stereo unspecified)	·	-5.3	·	·
COc1ccc(NS(=O)(=O)c2ccc3oc4ccccc4c3c2)cn1	76.2	100.0*	-4.0	-9.1
Cc1ccc(Cl)cc1N1CCN(C(=O)COc2ccc(S(=O)(=O)NC(C)C)cc2)CC1	48.0	63.1*	-14.0	-1.2
Cc1ccc(C2C=C(c3ccccc3OC(F)F)Nc3ncnn32)cc1 (stereo unspecified)	-17.8	54.4	-4.0	-2.9
FC(F)C(F)(F)C(F)(F)C(F)(F)c1cc(-c2ccccc2)n[nH]1	49.3	41.8	22.0	-4.2
CCOc1ccc2nc(SCC(=O)Nc3cc4c(cc3C(C)=O)OCO4)[nH]c2c1	·	·	3.0	·
CCN(c1ccccc1)S(=O)(=O)c1ccc(NCC2COc3ccccc3O2)nc1 (stereo unspecified)	10.3	61.6*	-21.0	12.3
O=C(Cn1c2ccccc2c(=O)c2ccccc21)N/N=C/c1cc([N+](=O)[O-])ccc1N1CCCCCC1	-9.3	·	-6.0	107.4*
Oc1ccccc1-c1cc(-c2ccco2)[nH]n1	0.3	·	17.0	-2.6
